# Data published in ChEMBL document CHEMBL1125119, “Pyrroloisoquinoline antidepressants. 3. A focus on serotonin” (J Med Chem, 1990).
# What was measured:
# [1] = tested on: Mus musculus; experiment: Tested in vivo for head twitches antagonizing activity in mice; format: functional
# [2] = tested on: Rattus norvegicus; experiment: Tested in vivo for serotonin syndrome antagonizing activity in rat; format: functional
# [3] = tested on: Mus musculus; experiment: In vivo effect on Tetrabenazine ptosis activity in mice following i.p. administration.; format: functional; conditions: ip
# [4] = tested on: Mus musculus; experiment: In vivo effect on Tetrabenazine motor activity in mice following i.p. administration.; format: functional; conditions: ip
# [5] = molecular target: norepinephrine transporter (Rattus norvegicus); experiment: Tested in vitro for norepinephrine (NE) neuronal uptake inhibition
# [6] = molecular target: dopamine transporter (Rattus norvegicus); experiment: Tested in vitro for dopamine(DA) neuronal uptake inhibition
# [7] = tested on: Rattus norvegicus; experiment: Tested in vivo for serotonin syndrome antagonizing activity in rat at a dose of 5 mg/kg; format: functional
# [8] = tested on: Mus musculus; experiment: Tested in vivo for head twitches antagonizing activity in mice at a dose of 2 mg/kg; format: functional
# Method in brief: (§1)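 Male Swiss CD-1 mice (19–24 g), 10 per dose, received test compound s.c. 30 min later they got a subthreshold dose of L-5-hydroxytryptophan (50 mg/kg i.p.). After 15 min acclimation, presence or absence of head twitches was scored over 2 min. Results were expressed as percent responding or as ED50 by probit analysis, using at least three doses.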
# [9] = tested on: Rattus norvegicus; experiment: Tested in vivo for serotonin syndrome antagonizing activity in rat at a dose of 4 mg/kg; format: functional
# [10] = tested on: Mus musculus; experiment: Tested in vivo for head twitches antagonizing activity in mice at a dose of 5 mg/kg; format: functional; method in brief: as §1
# [11] = tested on: norepinephrine transporter (Rattus norvegicus); experiment: Tested in vitro for norepinephrine (NE) neuronal uptake inhibition; remark: listed apart in the source
# [12] = tested on: dopamine transporter (Rattus norvegicus); experiment: Tested in vitro for dopamine(DA) neuronal uptake inhibition; remark: listed apart in the source
# [13] = molecular target: serotonin transporter (Rattus norvegicus); experiment: Tested in vitro for serotonin(5-HT) neuronal uptake inhibition
# [14] = tested on: Rattus norvegicus; experiment: Tested in vivo for serotonin syndrome antagonizing activity in rat at a dose of 4 mg/kg on oral administration; format: functional
# [15] = tested on: Rattus norvegicus; experiment: Tested in vivo for serotonin syndrome antagonizing activity in rat at a dose of 4 mg/kg
# [16] = tested on: Rattus norvegicus; experiment: Tested in vivo for serotonin syndrome antagonizing activity in rat on oral administration; format: functional
# [17] = tested on: Rattus norvegicus; experiment: Tested in vivo for serotonin syndrome antagonizing activity in rat at a dose of 40 mg/kg; format: functional; conditions: read-out: Inhibition
# [18] = tested on: serotonin transporter (Rattus norvegicus); experiment: Tested in vitro for serotonin(5-HT) neuronal uptake inhibition; remark: listed apart in the source
structure (smiles),measurement,setting,value
CNCCC(Oc1ccc(C(F)(F)F)cc1)c1ccccc1 (stereo unspecified) [FLUOXETINE],ED50,"[1]; Mus musculus, read-out: ED50",0.43 mg/kg
same,ED50,[2],12.7 mg/kg
C#Cc1ccc(C2CN3CCCC3c3ccccc32)cc1 (stereo unspecified),ED50,"[1]; Mus musculus, read-out: ED50",~1 mg/kg
CN(C)CCCC1(c2ccc(F)cc2)OCc2cc(C#N)ccc21 (stereo unspecified) [CITALOPRAM],ED50,"[1]; Mus musculus, read-out: ED50",0.29 mg/kg
same,ED50,[2],0.78 mg/kg
CC(=O)Nc1ccc(C2CN3CCCC3c3ccccc32)cc1 (stereo unspecified),ED50,"[1]; Mus musculus, read-out: ED50",0.31 mg/kg
same,ED50,[3],0.04 mg/kg
same,ED50,[4],0.04 mg/kg
same,ED50,[2],1.37 mg/kg
Clc1ccc(C2CN3CCCC3c3cc(Cl)ccc32)cc1 (stereo unspecified),Ki,[5],0.0032 µM
same,Ki,[6],0.0032 µM
same,inhibition in vivo at 5 mg/kg,[7],22%
same,ED50,[3],4 mg/kg
same,inhibition in vivo at 2 mg/kg,[8],30%
"CSc1ccc(C2CN3CCC[C@@H]3c3ccccc32)cc1 (single isomer, unassigned; (-))",ED50,[1],~5 mg/kg
FC(F)(F)c1ccc(C2CN3CCCC3c3ccccc32)cc1 (stereo unspecified),Ki,[5],0.0106 µM
same,Ki,[6],0.128 µM
same,inhibition in vivo at 4 mg/kg,[9],5.8%
same,ED50,"[1]; Mus musculus, read-out: ED50",0.55 mg/kg
same,ED50,[3],~2 mg/kg
same,ED50,[4],> 3 mg/kg
CSc1ccccc1C1CN2CCCC2c2ccccc21 (stereo unspecified),inhibition in vivo at 5 mg/kg,[10],30%
COc1ccc(OC[C@H]2CN(C)CC[C@@H]2c2ccccc2)cc1 [FEMOXETINE],ED50,"[1]; Mus musculus, read-out: ED50",3.3 mg/kg
same,ED50,[3],2.1 mg/kg
same,ED50,[4],3.5 mg/kg
same,ED50,[2],11.4 mg/kg
CSc1ccc(C2CN3CCC[C@H]3c3c(Cl)cccc32)cc1.Cl (stereo partly specified),Inhibition,[11],10%
same,inhibition in vivo at 5 mg/kg,[10],30%
same,ED50,[3],3 mg/kg
same,ED50,[4],~1 mg/kg
same,Inhibition,[12],10%
same,Ki,[13],~0.1 µM
Clc1ccccc1C1CN2CCC[C@@H]2c2ccccc21 (stereo partly specified),ED50,"[1]; Mus musculus, read-out: ED50",> 25 mg/kg
same,ED50,[3],0.17 mg/kg
same,ED50,[4],> 60 mg/kg
same,ED50,[2],> 25 mg/kg
Clc1ccc(C2CN3CCCC3c3ccccc32)c(Cl)c1 (stereo unspecified),ED50,"[1]; Mus musculus, read-out: ED50",~5 mg/kg
COc1ccccc1C1CN2CCCC2c2ccccc21 (stereo unspecified),ED50,"[1]; Mus musculus, read-out: ED50",0.81 mg/kg
same,ED50,[3],~0.3 mg/kg
same,ED50,[4],~0.6 mg/kg
same,inhibition in vivo at 4 mg/kg,[14],5.2%
C[S+]([O-])c1ccc(C2CN3CCCC3c3ccccc32)cc1 (stereo in doubt; 11b),Ki,[5],0.723 µM
same,Ki,[6],6.18 µM
same,ED50,[1],0.55 mg/kg
same,ED50,[4],> 3 mg/kg
same,Ki,[13],0.597 µM
CSc1ccc(C2CN3CCC[C@@H]3c3ccccc32)cc1 (stereo in doubt; 3b),ED50,[1],0.081 mg/kg
same,ED50,[3],0.4 mg/kg
same,ED50,[4],> 30 mg/kg
same,ED50,[2],0.2 mg/kg
Br.CSc1ccc(C2CN3CCCC3c3c(C)cccc32)cc1 (stereo unspecified),Ki,[5],0.0115 µM
same,Ki,[6],0.0577 µM
same,ED50,"[1]; Mus musculus, read-out: ED50",0.16 mg/kg
same,ED50,[3],~1 mg/kg
same,ED50,[4],> 3 mg/kg
same,Ki,[13],0.0024 µM
Clc1ccc([C@@H]2CN3CCC[C@@H]3c3ccccc32)cc1,inhibition in vivo at 5 mg/kg,[7],52%
same,ED50,"[1]; Mus musculus, read-out: ED50",0.76 mg/kg
same,ED50,[3],0.14 mg/kg
same,ED50,[4],0.39 mg/kg
CN(C)CCCN1c2ccccc2CCc2ccccc21 [IMIPRAMINE],ED50,"[1]; Mus musculus, read-out: ED50",> 50 mg/kg
same,ED50,[3],0.98 mg/kg
same,ED50,[4],0.58 mg/kg
same,ED50,[2],> 25 mg/kg
CSc1ccc(C2CN3CCCC3c3ccc(Cl)cc32)cc1.Cl (stereo unspecified),Ki,[5],0.0162 µM
same,Ki,[6],0.103 µM
same,inhibition in vivo at 5 mg/kg,[10],30%
same,ED50,[3],> 3 mg/kg
same,ED50,[4],> 3 mg/kg
same,Ki,[13],0.0086 µM
CSc1ccc(C2CN3CCC[C@@H]3c3c(Cl)cccc32)cc1.Cl (stereo partly specified),Ki,[5],0.0231 µM
same,Ki,[6],0.29 µM
same,ED50,"[1]; Mus musculus, read-out: ED50",1.04 mg/kg
same,ED50,[3],3 mg/kg
same,ED50,[4],3 mg/kg
same,Ki,[13],0.003 µM
CSc1ccc([C@@H]2CN3CCC[C@H]3c3ccccc32)cc1,ED50,"[1]; Mus musculus, read-out: ED50",~10 mg/kg
same,ED50,[4],> 30 mg/kg
same,inhibition in vivo at 4 mg/kg,[15],4.5%
CSc1ccc(C2CN3CCCC3c3c(Br)cccc32)cc1.Cl (stereo unspecified),ED50,"[1]; Mus musculus, read-out: ED50",> 5 mg/kg
CSc1ccc(C2CN3CCCC3c3c(C#N)cccc32)cc1.Cl (stereo unspecified),Ki,[5],0.39 µM
same,Ki,[6],2.8 µM
same,ED50,"[1]; Mus musculus, read-out: ED50",> 5 mg/kg
same,Ki,[13],0.0147 µM
NC(=O)c1ccc(C2CN3CCCC3c3ccccc32)cc1 (stereo unspecified),Ki,[5],0.0902 µM
same,Ki,[6],0.0845 µM
same,ED50,[16],4.5 mg/kg
same,ED50,"[1]; Mus musculus, read-out: ED50",~5 mg/kg
Br.CCSc1ccc(C2CN3CCCC3c3ccccc32)cc1 (stereo unspecified),inhibition in vivo at 40 mg/kg,[17],36%
same,ED50,"[1]; Mus musculus, read-out: ED50",0.54 mg/kg
same,ED50,[3],~3 mg/kg
same,ED50,[4],> 10 mg/kg
"CSc1ccc(C2CN3CCC[C@@H]3c3ccccc32)cc1 (single isomer, unassigned; (+))",ED50,[1],0.043 mg/kg
c1ccc([C@@H]2CN3CCC[C@@H]3c3ccccc32)cc1,ED50,"[1]; Mus musculus, read-out: ED50",> 25 mg/kg
same,ED50,[3],0.07 mg/kg
same,ED50,[4],0.34 mg/kg
N#Cc1ccc(C2CN3CCCC3c3ccccc32)cc1 (stereo unspecified),ED50,"[1]; Mus musculus, read-out: ED50",~3 mg/kg
same,ED50,[2],15 mg/kg
CS(=O)(=O)c1ccc(C2CN3CCCC3c3ccccc32)cc1 (stereo unspecified),ED50,"[1]; Mus musculus, read-out: ED50",~5 mg/kg
same,ED50,[3],30 mg/kg
same,inhibition in vivo at 4 mg/kg,[14]; read-out: Inhibition,1.5%
Fc1ccc([C@@H]2CCNC[C@H]2COc2ccc3c(c2)OCO3)cc1 [PAROXETINE],ED50,"[1]; Mus musculus, read-out: ED50",0.062 mg/kg
same,ED50,[2],0.49 mg/kg
C[S+]([O-])c1ccc(C2CN3CCCC3c3ccccc32)cc1 (stereo in doubt; 11a),Inhibition,[11],4%
same,Inhibition,[18],12%
same,ED50,[1],>5 mg/kg
same,Inhibition,[12],2%
COc1cc(OC)c2c(c1)C1CCCN1CC2c1ccc(SC)cc1.Cl (stereo unspecified),Inhibition,[11],55%
same,Inhibition,[18],68%
same,ED50,"[1]; Mus musculus, read-out: ED50",~5 mg/kg
same,Inhibition,[12],67%
